{"data": "Experimental data pooled from the literature", "note": "Lines come from different studies, so protocols differ."}
{"SMILES": "C=C(F)C(=O)N1CCN(c2nc(OC[C@@H]3CCCN3C)nc3c2CCN(c2cccc4cccc(Cl)c24)C3)C[C@@H]1CC#N", "target or system": "NCI-H358", "test": "cell growth or viability, ATP luminescence", "conditions": "3D culture", "endpoint": "IC50", "value": "3.85 nM"}
{"SMILES": "O=C(O)c1cn(C2CC2)c2cc(N3CCNCC3)c(F)cc2c1=O", "target or system": "Bacillus subtilis", "test": "microbial growth", "system": "ATCC6051", "endpoint": "MIC", "value": "2 µM"}
{"SMILES": "C=CC(=O)NC1CCN(c2ncc3ncnc(Nc4ccc(Oc5ccc6c(c5)ncn6C)c(C)c4)c3n2)CC1", "target or system": "SNU-182", "test": "cell growth or viability", "endpoint": "EC50", "value": "0.191 nM"}
{"SMILES": "CC(C)=CCC/C(C)=C/CO", "target or system": "Cryptococcus neoformans", "test": "microbial killing, broth dilution", "conditions": "clinical isolate", "endpoint": "MFC", "value": "800 µg/mL"}
{"SMILES": "Cc1nn(-c2ccccc2)c2c1C(c1c[nH]c3ccccc13)N(C(=O)c1ccncc1)N2 (centres unmarked)", "target or system": "Cryptococcus neoformans", "test": "microbial growth", "conditions": "clinical isolate", "endpoint": "MIC", "value": "4 µg/mL"}
{"SMILES": "C=CC(=O)N1CCN(c2nc(=O)n(-c3c(C)ccnc3C(C)C)c3nc(-c4c(O)cccc4F)c(F)cc23)[C@@H](C)C1", "target or system": "NCI-H358", "test": "cell growth or viability, ATP luminescence", "endpoint": "IC50", "value": "44.1 nM"}
{"SMILES": "Nc1ccc(/C=C/C(=O)N2CCc3c(oc4c(-c5ccc(F)cc5)cc(-c5ccc(C(=O)N6CCC(F)(F)CC6)nn5)cc34)C2)cn1", "target or system": "ASPC1", "test": "cell growth or viability, CCK-8", "conditions": "72 h", "endpoint": "IC50", "value": "340 nM"}
{"SMILES": "Cc1nn(-c2ccccc2)c2c1C(c1ccc(O)cc1)N(C(=O)c1ccncc1)N2 (centres unmarked)", "target or system": "Cryptococcus neoformans", "test": "microbial growth", "conditions": "clinical isolate", "endpoint": "MIC", "value": "> 100 µg/mL"}
{"SMILES": "COc1ccc2c(C(=O)c3c(F)c(F)c(F)c(F)c3F)c(-c3ccc(OC)c(O)c3)[nH]c2c1", "test": "tubulin polymerisation, inhibitor, absorbance", "endpoint": "IC50", "value": "> 20000 nM"}
{"SMILES": "COc1cc2nc(N3CCN(C(=O)C4COc5ccccc5O4)CC3)nc(N)c2cc1OC (centres unmarked)", "target or system": "CNE-2", "test": "cell growth or viability, MTT", "conditions": "48 h", "endpoint": "IC50", "value": "30700 nM"}
{"SMILES": "Clc1ccccc1C(c1ccccc1)(c1ccccc1)n1ccnc1", "target or system": "Cryptococcus neoformans", "test": "microbial growth", "conditions": "clinical isolate", "endpoint": "MIC", "value": "4 µg/mL"}
{"SMILES": "COC1=CC(=O)c2ccccc2C1=O", "target or system": "Nakaseomyces glabratus", "test": "microbial growth, broth dilution", "system": "ATCC2001", "conditions": "24 h", "endpoint": "MIC", "value": "25 µg/mL"}
{"SMILES": "Cc1nn(-c2ccccc2)c2c1C(c1ccc(Cl)cc1)N(C(=O)c1ccncc1)N2 (centres unmarked)", "target or system": "Cryptococcus neoformans", "test": "microbial growth", "conditions": "clinical isolate", "endpoint": "MIC", "value": "32 µg/mL"}
{"SMILES": "C=CCc1ccc(O)c(OC)c1", "target or system": "Cryptococcus neoformans", "test": "microbial killing, broth dilution", "conditions": "clinical isolate", "endpoint": "MFC", "value": "400 µg/mL"}
